According to the EternaBench riboswitch data:

System: MS2 coat protein
Experiment: apparent Kd, MS2 coat protein; higher = weaker binding; RNA-MaP array; theophylline 2 mM where present
In short: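 Designs on Illumina sequencing-chip clusters, transcribed by stalled E. coli RNA polymerase, were exposed to SNAP-549-labelled MS2 coat protein in doubling steps from 0.7 or 1.5 nM up to 3 µM, without and then with constant ligand. The buffer held 100 mM Tris-HCl pH 7.5, 80 mM KCl, 4 mM MgCl2, BSA, DTT, yeast tRNA and Tween-20. Apparent Kd values are medians of filtered per-cluster binding-curve fits to green signal normalised to red-channel RNA signal and control-cluster median Fmax.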

[1] = designed as: ON switch for theophylline, no ligand
[2] = ligand present: theophylline, designed as: ON switch for theophylline
[3] = designed as: OFF switch for theophylline, no ligand
[4] = ligand present: theophylline, designed as: OFF switch for theophylline

Sequence | apparent Kd [1] [nM] | apparent Kd [2] [nM] | apparent Kd [3] [nM] | apparent Kd [4] [nM]
GGUGAUCCGUGCUGCCGGAUCAUCGGUGAUACCAGCAUCGAAAGAUGCCCUUGGCAGCACCAACAUGAGGAUCACCCAUGUAAUA | 206 | 73.4 |  | 
CUCUGAGUGAGUAAUCACUCAGAGGCGGAUACCAGCGAGGUCCAUCGCCCUUGGCAGCCGAACAUGAGGAUCACCCAUGUCGGUA | 10.7 | 14.6 |  | 
ACGAUGCGACAUGAGGAUCACCCAUGUGAUACCAGCCUGGAAACAGGCCCUUGGCAGCACAAAUACUCCAGAAACGCAUCGAAUA |  |  | 267 | 439
AUCAGUAGAACUGAUACCAGUCAAAGGCUUUGACCUCAUAACAUGAGGAUCACCCAUGUUGACCCUUGGCAGCAGUAGGCAAGGG |  |  | 21.4 | 35.1
GAUGAACUAUUUGAUACCAGACUACAUGAGGAUCACCCAUGUGUGUUAAUUUUUCAGUCAGUCCCUUGGCAGCAAAUAGUUUAUC |  |  | 61.2 | 146
GAGGUCCUGAGAGAUACCAGUGAGGCCACAUGAGGAUCACCCAUGUCCCUCACUCCGGCCCACCCUUGGCAGCUCGGAAGGUAAA |  |  | 18.1 | 119
AUAACUGUCAAGGAAGGUGAUCCAGCAGAUACCAGCUAGGAAACUAGCCCUUGGCAGCUGCAACAUGAGGAUCACCCAUGUAAUA |  |  | 76.8 | 121
GAUGAUAUUGCAGAUACCAGACACAUGAGGAUCACCCAUGUCUCUGAGAUGAAGGAUCGUGUCCCUUGGCAGCUGCGAUAUCAUC |  |  | 32.7 | 338
UAUAUAUAUAUUGAUACCAGCAGAGAAAACAUAUAUCCUAACAUGAGGAUCACCCAUGUAUGCCCUUGGCAGCGAUAUAUAUAUA |  |  | 26 | 32.3
AAACGUUGCUGCGAUACCAGACAUGAGGAUCACCCAUGUACCAAGGUACGAAUAUAACAUGUCCCUUGGCAGCGCAGCAACGAAA |  |  | 12.6 | 279
UGCACCAUAAUCAUGUUGGUGCUAGGUGAUACCAGCAUCGAAAGAUGCCCUUGGCAGCACCAACAUGAGGAUCACCCAUGUAAUA | 130 | 99.8 |  | 
AUAAAUAUAACCGAUACCAGCCUUAUACAUGAGGAUCACCCAUGUUAUGCUUCCUUUUUUGGCCCUUGGCAGCGGAAAUGGGUAA | 81.7 | 36.2 |  | 
ACGACAUGAGGAUCACCCAUGUAAGGUGAUACCAGACGAAGUAAUGUCCCUUGGCAGCACACGCAUAGUUGCGAUUAUUGUACGA | 533 | 137 |  | 
AGCGACAUGCGUGAUACCAGCUACAUGAGGAUCACCCAUGUACGUAGGAAACUACUGUGUAGCCCUUGGCAGCAUAGUGCAUGUC |  |  | 12.6 | 57.1
AUGUCGUUGAAUACAGCGGCAUGGAGUGAUACCAGAAUGAUCAAAUUCCCUUGGCAGCAUGACAUGAGGAUCACCCAUGUUCGAU | 111 | 104 |  | 
UGAUCCUGCAGGGAUACCAGCGCCGCUUGAUAACUGUGCACAUGAGGAUCACCCAUGUAGCGCCCUUGGCAGCCCAGCUAGAGGG | 25.4 | 23 |  | 
GAUGAACUAUUUGAUACCAGACAACAUGAGGAUCACCCAUGUGCGCGUCGUCCUCUGCCUGUCCCUUGGCAGCGGAUAGUUUAUC |  |  | 59.5 | 89.9
UCUUUCUAUGUAGAUACCAGCAUGUUAUAUUUCUAAUGACAUGAGGAUCACCCAUGUAAAUGCCCUUGGCAGCUACAUUUUCUUU | 23.1 | 16 |  | 
AUAAGUAAUGUUUCGUGUAUUAUUACAGAUACCAGACUAUCCUAUGUCCCUUGGCAGCUGGAUUACAUGAGGAUCACCCAUGUUG |  |  | 16.4 | 24.9
UGUUUGGUGCGCGAGUGUUGGAUAAUUGAUACCAGUGUAGAUGUGCGCCCUUGGCAGCGAAUCCUAACAUGAGGAUCACCCAUGU | 43.8 | 57.1 |  | 

Sequence | apparent Kd [1] [nM] | apparent Kd [2] [nM] | apparent Kd [3] [nM] | apparent Kd [4] [nM]
AUUAUCAUGGUCAUAUAUAUAUCGUCAGAUACCAGACUAGAUAUAGUCCCUUGGCAGCUGUUACAUGAGGAUCACCCAUGUUAUA |  |  | 138 | 47.8
ACAUGAGGAUCACCCAUGUCACGGCACGAUACCAGCUGAUCCGGUGGCCCUUGGCAGCGUGACGUUUGGUCCCGCGGAUGACACG | 134 | 43 |  | 
UCGUGGUCCGCAAGGACCGGGAGUUGCGAUACCAGCACGGUAACGUGCCCUUGGCAGCGCACAUGAGGAUCACCCAUGUGGUGUU |  |  | 229 | 514
CAUACUUUAGUAUGACGUGUGGGCAGUGAUACCAGAUACGAAAGUAUCCCUUGGCAGCACAACAUGAGGAUCACCCAUGUAAUUA | 20.5 | 31.3 |  | 
AAUCUGUCGGGUGAUACCAGCCUCGGCGCAUCUCACGCUGAACAUGAGGAUCACCCAUGUGGCCCUUGGCAGCACAUGACAAAUC | 572 | 55.1 |  | 
ACAUGAGGAUCACCCAUGUGCCGUCUUGAUACCAGACGCGAAGUAGUCCCUUGGCAGCAAAUACGUGAGGGUCGCGCAUGUGUAA |  |  | 24.1 | 34.7
GAGCUGAUGUAGGCCGGAUAUCCGGGAGAUACCAGUACAGAAAUGUACCCUUGGCAGCUCUUUCCUACAUGAGGAUCACCCAUGU |  |  | 16.6 | 96
ACAUGAGGAUCACCCAUGUUCCUCGCCGAUACCAGUGAAGAAGUACGCCCUUGGCAGCGGAAAGAGUAUUUUGGAGAUGAGGUAC |  |  | 80 | 88.8
CGUGUCGUAACUGAUACCAGUGUACUGACAUGAGGAUCACCCAUGUUGGGUUUUGUUGUACACCCUUGGCAGCAGAAUCGAUACG |  |  | 76.9 | 119
AUCGUACCUGAUGAUACCAGCAUGUGAUCGUAACAUGAGGAUCACCCAUGUGAUCAGUGAUGCCCUUGGCAGCAUGAUCGGUACA | 35.4 | 14.7 |  | 
GGUGGGACUUGUGAUACCAGCCCAGUUCUAAUCGAACUGCACAUGAGGAUCACCCAUGUCGGCCCUUGGCAGCAUGAGUAUUUAU | 322 | 19.3 |  | 
AGAUUAAAGAGUGAUACCAGACUACAUGAGGAUCACCCAUGUUACAUUUGAGUAGCUUUAGUCCCUUGGCAGCACUUUAUGUACA |  |  | 45.5 | 17.6
AAAUAAAUAACUGAUACCAGUCGGACAACAUGAGGAUCACCCAUGUUCACCCAUGUUGAGGACCCUUGGCAGCAGAAAUAUAAAA |  |  | 92.3 | 185
GGUUUCGCGGGCGAUACCAGCUUGAUCGUACUGGCCUGGUACAUGAGGAUCACCCAUGUAAGCCCUUGGCAGCGCGCGCGAGACC |  |  | 11.3 | 24.7
CGAUCUUUCGAAAGAAGGAUCGAGUCUGAUACCAGAGACGAAAGUCUCCCUUGGCAGCAGUGCCAACAUGAGGAUCACCCAUGUU | 15.8 | 15.5 |  | 
UUUGCACAUGAGGAUCACCCAUGUACAGAUACCAGCCUCAUCUACGGCCCUUGGCAGCUGAGACAAUGGUGACGUGAUGGGCUUU |  |  | 11.3 | 16.2
ACACGAGGAUCACCCGUGUCAUGUGGUGAUACCAGUUUACAUGAGAACCCUUGGCAGCAUAACAACAUGAGGAUCACCCAUGUCA | 32.3 | 41.7 |  | 
UGUAACAUGAGGAUCACCCAUGUGAGUGAUACCAGAUAAGUAGUAGUCCCUUGGCAGCAUAUUGGGCGAGUGUAUAGUCUAUGCG | 146 | 193 |  | 
GCACCAGGUACGGAUACCAGCUGCCAGAGAUACAUGAGGAUCACCCAUGUGACCUGAUUUAGCCCUUGGCAGCUGUACCUGGUGC | 466 | 35.7 |  | 
AUCGUACCUGAGGAUACCAGCAUGUGAUCAUAACAUGAGGAUCACCCAUGUAAUCAGUGAUGCCCUUGGCAGCUUGAUCGGUACA | 80.1 | 24.9 |  | 
